How the values were obtained:
Cannabinoid receptor 1 [1] = molecular target: T1, Cannabinoid receptor 1 (Homo sapiens, UniProt P21554); experiment: biochemical; assay type: cell-based, HEK293
Homo sapiens = organism: Homo sapiens; experiment: Selectivity index, ratio of Ki for human recombinant CB1 receptor to Ki for human recombinant CB2 receptor
Cannabinoid receptor 2 [2] = molecular target: T2, Cannabinoid receptor 2 (Homo sapiens, UniProt P34972); experiment: Displacement of [3H]CP55940 from human recombinant CB2 receptor transfected in HEK cell membranes; design: species or system HEK293
Cannabinoid receptor 2 [3] = molecular target: T2, Cannabinoid receptor 2; experiment: Agonist activity at human CB2 receptor transfected in CHO cell membranes by [35S]GTPgammaS binding assay; assay type: functional
CYP3A4 = CYP3A4 (Homo sapiens, UniProt P08684); experiment: Metabolic stability assessed as human recombinant CYP3A4-mediated drug metabolism by measuring compound remaining after 1 hr; assay type: ADME; details: read-out: Drug metabolism
Method in brief: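 Recombinant hCYP3A4 at 20 pmol/mL in 100 mM phosphate pH 7.4 with 1 mM EDTA, […]. Incubation was 1 h at 37 °C with or without NADPH regenerating system, then stopped with cold acetonitrile. Percent remaining is the MS peak area with NADPH over that without, ×100.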

[4] = Metabolic stability in rat plasma assessed as compound remaining measured at 3 hrs; assay type: ADME, cell-free; details: read-out: Stability
Method in brief: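 Fresh rat plasma was spiked with compound and incubated at 37 °C with gentle agitation, in duplicate. Samples were taken at 0, 30 min and 3 h and proteins precipitated with acetonitrile. LC-ESI+-MS/MS in MRM mode; percent remaining is peak area relative to time 0.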

[5] = Intrinsic clearance in human liver microsomes; assay type: ADME, Microsome; details: read-out: CLH
[6] = Intrinsic clearance in rat liver microsomes; assay type: ADME, Microsome; details: read-out: CLH
MDR1 [7] = experiment: Apparent permeability across apical to basolateral side in human MDR1 transfected MDCK2 cells at 10 uM after 2 hrs; assay type: ADME, cell-based, Canis lupus familiaris, MDCK-II; details: dog, MDCK-MDR1
MDR1 [8] = experiment: Efflux ratio of permeability from basolateral to apical side over apical to basolateral side in human MDR1 transfected MDCK2 cells at 10 uM after 2 hrs; assay type: ADME, cell-based, Canis lupus familiaris, MDCK-II; details: dog, MDCK-MDR1
Cannabinoid receptor 2 [9] = molecular target: T2, Cannabinoid receptor 2; details: CHO, 0.001 to 10 uM
Cannabinoid receptor 1 [10] = molecular target: T1, Cannabinoid receptor 1; experiment: Agonist activity at human CB1 receptor transfected in CHO cell membranes by [35S]GTPgammaS binding assay; assay type: functional
Cannabinoid receptor 1 [11] = molecular target: T1, Cannabinoid receptor 1; experiment: Agonist activity at human CB1 receptor transfected in CHO cell membranes at 0.001 to 30 uM by [35S]GTPgammaS binding assay relative to CP55940; assay type: functional

T2 sequence (P34972 whole entry): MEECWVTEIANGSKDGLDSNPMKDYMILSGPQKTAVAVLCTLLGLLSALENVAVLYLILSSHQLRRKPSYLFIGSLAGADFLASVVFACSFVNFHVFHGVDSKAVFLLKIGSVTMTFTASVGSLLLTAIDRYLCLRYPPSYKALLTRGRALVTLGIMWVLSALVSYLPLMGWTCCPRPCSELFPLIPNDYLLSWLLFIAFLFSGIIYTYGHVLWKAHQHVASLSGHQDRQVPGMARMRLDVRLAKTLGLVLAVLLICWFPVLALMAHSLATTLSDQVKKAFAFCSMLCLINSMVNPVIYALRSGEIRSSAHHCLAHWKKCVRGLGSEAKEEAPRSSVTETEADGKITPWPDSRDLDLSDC
T1 sequence (P21554 whole entry): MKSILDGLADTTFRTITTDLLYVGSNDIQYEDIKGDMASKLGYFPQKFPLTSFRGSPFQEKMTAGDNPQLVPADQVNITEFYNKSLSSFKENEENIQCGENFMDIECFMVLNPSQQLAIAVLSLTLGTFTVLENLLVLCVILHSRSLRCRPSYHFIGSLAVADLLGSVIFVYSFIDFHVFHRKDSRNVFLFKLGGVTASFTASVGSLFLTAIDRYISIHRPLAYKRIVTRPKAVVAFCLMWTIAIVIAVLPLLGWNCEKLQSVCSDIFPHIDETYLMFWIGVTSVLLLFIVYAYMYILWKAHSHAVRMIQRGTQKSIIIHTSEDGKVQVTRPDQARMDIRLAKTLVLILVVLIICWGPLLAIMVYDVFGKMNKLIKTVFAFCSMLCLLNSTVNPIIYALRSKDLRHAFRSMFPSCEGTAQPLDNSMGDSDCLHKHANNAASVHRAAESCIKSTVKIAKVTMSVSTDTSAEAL
Chain of CYP3A4 (P08684 whole entry): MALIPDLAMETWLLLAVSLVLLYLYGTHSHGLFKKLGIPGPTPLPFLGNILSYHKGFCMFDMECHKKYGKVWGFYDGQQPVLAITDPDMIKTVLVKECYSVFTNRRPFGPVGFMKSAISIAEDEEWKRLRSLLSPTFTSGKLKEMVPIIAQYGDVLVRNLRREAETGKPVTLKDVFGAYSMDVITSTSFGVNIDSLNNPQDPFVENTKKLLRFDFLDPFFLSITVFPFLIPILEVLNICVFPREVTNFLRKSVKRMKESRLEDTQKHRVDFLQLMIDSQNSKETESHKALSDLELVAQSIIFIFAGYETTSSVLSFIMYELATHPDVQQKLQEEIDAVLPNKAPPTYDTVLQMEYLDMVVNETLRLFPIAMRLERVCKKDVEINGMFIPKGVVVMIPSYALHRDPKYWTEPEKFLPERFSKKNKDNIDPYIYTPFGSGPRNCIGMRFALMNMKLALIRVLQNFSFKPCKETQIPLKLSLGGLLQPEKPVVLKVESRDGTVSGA

Structure (SMILES)	Ki (Cannabinoid receptor 1 [1])	Ratio Ki (Homo sapiens)	Ki (Cannabinoid receptor 2 [2])	further results
CC1(C)C2CC[C@](C)(C2)[C@@H]1NC(=O)c1cn(CCCCO)c2cc(Sc3ccccc3)ccc2c1=O	38.6 nM	15	2.5 nM	
CCn1cc(C(=O)N[C@@H]2C(C)(C)C3CC[C@]2(C)C3)c(=O)c2ccc(F)cc21	960 nM	131	7.3 nM	EC50 (Cannabinoid receptor 2 [3]): 17.2 nM; remaining at 1 h (CYP3A4): 1%; remaining at 3 h [4]: 92%; microsomal CLint [5]: > 700 µL/min/mg; microsomal CLint [6]: > 700 µL/min/mg; Papp A→B at 2 h, 10 µM (MDR1 [7]): 0.17 ×10⁻⁶ cm/s; efflux ratio at 2 h, 10 µM (MDR1 [8]): 1; Emax (Cannabinoid receptor 2 [9]): 45%
CCCCn1cc(C(=O)N[C@@H]2C(C)(C)C3CC[C@]2(C)C3)c(=O)c2ccc(F)cc21	14.4 nM	17	0.8 nM	
COCCn1cc(C(=O)N[C@@H]2C(C)(C)C3CC[C@]2(C)C3)c(=O)c2ccc(Sc3ccccc3)cc21	23.8 nM	22	1.1 nM	
CCCCCn1cc(C(=O)NOCc2ccccc2)c(=O)c2ccc(Sc3ccccc3)cc21	12.9 nM	0.7	19.3 nM	
Cc1cccc(Cn2cc(C(=O)N[C@@H]3C(C)(C)C4CC[C@]3(C)C4)c(=O)c3ccc(F)cc32)c1	> 10000 nM	> 317	31.5 nM	
O=C(NN1CCCCC1)c1cn(-c2ccc(F)cc2)c2cc(Sc3ccccc3)ccc2c1=O	> 10000 nM		> 10000 nM	
CCCn1cc(C(=O)N[C@@H]2C(C)(C)C3CC[C@]2(C)C3)c(=O)c2ccc(Sc3ccccc3)cc21	11 nM	31	0.4 nM	
Cc1cccc(Cn2cc(C(=O)N[C@@H]3C(C)(C)C4CC[C@]3(C)C4)c(=O)c3ccc(Sc4ccccc4)cc32)c1	669 nM	5	139 nM	
CCCCCn1cc(C(=O)NN2CCCCC2)c(=O)c2ccc(Sc3ccccc3)cc21	28.9 nM	2.2	13.3 nM	
Cn1cc(C(=O)N[C@@H]2C(C)(C)C3CC[C@]2(C)C3)c(=O)c2ccc(Sc3ccccc3)cc21	1870 nM	117	16 nM	
CCCCCn1cc(C(=O)NC(CC)CO)c(=O)c2ccc(Sc3ccccc3)cc21 (centres undefined)	58.2 nM	2.9	19.9 nM	
O=C(NN1CCCCC1)c1cn(-c2ccc(Cl)cc2)c2cc(F)ccc2c1=O	> 10000 nM		> 10000 nM	
CC1(C)C2CC[C@](C)(C2)[C@@H]1NC(=O)c1cnc2cc(F)ccc2c1O	> 10000 nM		957 nM	
COCCn1cc(C(=O)N[C@@H]2C(C)(C)C3CC[C@]2(C)C3)c(=O)c2ccc(F)cc21	297 nM	54	5.5 nM	
CCCCCn1cc(C(=O)NCc2ccc(Cl)c(Cl)c2)c(=O)c2ccc(Br)cc21	660 nM	5	130 nM	
CC1(C)C2CC[C@](C)(C2)[C@@H]1NC(=O)c1cn(CCCCSc2ccccc2)c2cc(Sc3ccccc3)ccc2c1=O	> 10000 nM	> 1540	6.5 nM	
CCCCCn1cc(C(=O)N[C@@H]2C(C)(C)C3CC[C@]2(C)C3)c(=O)c2ccc(Sc3ccccc3)cc21	2.45 nM	27.2	0.09 nM	
CCCCCn1cc(C(=O)N[C@@H]2C(C)(C)C3CC[C@]2(C)C3)c(=O)c2ccc(F)cc21	4 nM	17	0.3 nM	

Structure (SMILES)	Ki (Cannabinoid receptor 1 [1])	Ratio Ki (Homo sapiens)	Ki (Cannabinoid receptor 2 [2])	further results
CCCCCn1cc(C(=O)NN(C)C)c(=O)c2ccc(Sc3ccccc3)cc21	86.6 nM	1.1	77.5 nM	
CCCCCn1cc(C(=O)NC23CC4CC(CC(C4)C2)C3)c(=O)c2ccc(F)cc21		38		
CCCCCn1cc(C(=O)NCc2ccc(Cl)c(Cl)c2)c(=O)c2ccc(-c3ccccc3)cc21	390 nM	< 0.04	> 10000 nM	
CCCCCn1cc(C(=O)NC(C)C)c(=O)c2ccc(Sc3ccccc3)cc21	20.9 nM	1.4	14.8 nM	
CCCCCn1cc(C(=O)NOC)c(=O)c2ccc(Sc3ccccc3)cc21	490 nM	1.4	340 nM	
CC1(C)C2CC[C@](C)(C2)[C@@H]1NC(=O)c1c[nH]c2cc(F)ccc2c1=O		> 10		
CCn1cc(C(=O)N[C@@H]2C(C)(C)C3CC[C@]2(C)C3)c(=O)c2ccc(Sc3ccccc3)cc21	181 nM	42	4.4 nM	
CN(C)CCn1cc(C(=O)N[C@@H]2C(C)(C)C3CC[C@]2(C)C3)c(=O)c2ccc(Sc3ccccc3)cc21	28.8 nM	23	1.3 nM	
Cn1cc(C(=O)N[C@@H]2C(C)(C)C3CC[C@]2(C)C3)c(=O)c2ccc(F)cc21	> 10000 nM	> 106	93.9 nM	
CN(C)CCn1cc(C(=O)N[C@@H]2C(C)(C)C3CC[C@]2(C)C3)c(=O)c2ccc(F)cc21			7.9 nM	
CCCCCn1cc(C(=O)NCCN2CCOCC2)c(=O)c2ccc(Sc3ccccc3)cc21	63.2 nM	0.5	119 nM	
CCCCCn1cc(C(=O)NC23CC4CC(CC(C4)C2)C3)c(=O)c2ccc(Sc3ccccc3)cc21		3.3		
C=Cn1cc(C(=O)N[C@@H]2C(C)(C)C3CC[C@]2(C)C3)c(=O)c2ccc(F)cc21	3570 nM	235	15.2 nM	
CC1(C)C2CC[C@](C)(C2)[C@@H]1NC(=O)c1cn(CCCCO)c2cc(F)ccc2c1=O	398 nM	26	15.2 nM	
CCCCCn1cc(C(=O)NC2CN3CCC2CC3)c(=O)c2ccc(Sc3ccccc3)cc21 (centres undefined)	151 nM	1.7	89.1 nM	
CCCCCn1cc(C(=O)N2CCC[C@H]2C(N)=O)c(=O)c2ccc(Sc3ccccc3)cc21	1490 nM	6.5	230 nM	
CCCCn1cc(C(=O)N[C@@H]2C(C)(C)C3CC[C@]2(C)C3)c(=O)c2ccc(Sc3ccccc3)cc21	4.7 nM	31	0.1 nM	
CCCn1cc(C(=O)N[C@@H]2C(C)(C)C3CC[C@]2(C)C3)c(=O)c2ccc(F)cc21	193 nM	57	2.9 nM	
CCCCCn1cc(C(=O)NCc2ccc(Cl)c(Cl)c2)c(=O)c2ccc(Sc3ccccc3)cc21	420 nM	< 0.04	> 10000 nM	EC50 (Cannabinoid receptor 1 [10]): 791 nM; Emax (Cannabinoid receptor 1 [11]): 55.8%; remaining at 1 h (CYP3A4): 25%; remaining at 3 h [4]: 100%; microsomal CLint [5]: > 700 µL/min/mg; microsomal CLint [6]: > 700 µL/min/mg; Papp A→B at 2 h, 10 µM (MDR1 [7]): 0.14 ×10⁻⁶ cm/s; efflux ratio at 2 h, 10 µM (MDR1 [8]): 0.4

Source: ChEMBL document CHEMBL2151006 (Eur J Med Chem, 2012)
